# Results from ChEMBL document CHEMBL1143636, “A series of bisaryl imidazolidin-2-ones has shown to be selective and orally active 5-HT2C receptor antagonists” (Bioorg Med Chem Lett, 2005).
# Active and inactive are the calls of the source. The calls are words filed in the database; no cut-off is given here.
# Assays:
# [1] = target: T1, 5-hydroxytryptamine receptor 2C (Homo sapiens, UniProt P28335); assay: Binding affinity for human 5-hydroxytryptamine 2C receptor expressed in HEK 293 cells using [3H]mesulergine; format: cell-based, HEK293
# T1 sequence (P28335 whole entry): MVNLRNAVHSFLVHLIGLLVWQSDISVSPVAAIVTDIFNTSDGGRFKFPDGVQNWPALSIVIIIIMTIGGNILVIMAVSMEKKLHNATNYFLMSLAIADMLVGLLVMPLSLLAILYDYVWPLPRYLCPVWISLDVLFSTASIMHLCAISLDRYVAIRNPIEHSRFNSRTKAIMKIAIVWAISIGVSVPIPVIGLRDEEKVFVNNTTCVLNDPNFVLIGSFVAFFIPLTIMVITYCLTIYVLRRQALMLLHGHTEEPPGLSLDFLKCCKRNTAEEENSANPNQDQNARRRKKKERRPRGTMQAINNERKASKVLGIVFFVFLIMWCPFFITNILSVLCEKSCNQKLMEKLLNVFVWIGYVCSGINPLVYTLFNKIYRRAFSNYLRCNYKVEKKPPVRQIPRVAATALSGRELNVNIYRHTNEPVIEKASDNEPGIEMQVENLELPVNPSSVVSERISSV
# [2] = target: 5-hydroxytryptamine receptor 2B (Homo sapiens, UniProt P41595); assay: Binding affinity for human 5-hydroxytryptamine 2B receptor expressed in HEK 293 cells using [3H]5-HT; format: cell-based, HEK293
# 5-hydroxytryptamine receptor 2B, sequence (P41595 whole entry): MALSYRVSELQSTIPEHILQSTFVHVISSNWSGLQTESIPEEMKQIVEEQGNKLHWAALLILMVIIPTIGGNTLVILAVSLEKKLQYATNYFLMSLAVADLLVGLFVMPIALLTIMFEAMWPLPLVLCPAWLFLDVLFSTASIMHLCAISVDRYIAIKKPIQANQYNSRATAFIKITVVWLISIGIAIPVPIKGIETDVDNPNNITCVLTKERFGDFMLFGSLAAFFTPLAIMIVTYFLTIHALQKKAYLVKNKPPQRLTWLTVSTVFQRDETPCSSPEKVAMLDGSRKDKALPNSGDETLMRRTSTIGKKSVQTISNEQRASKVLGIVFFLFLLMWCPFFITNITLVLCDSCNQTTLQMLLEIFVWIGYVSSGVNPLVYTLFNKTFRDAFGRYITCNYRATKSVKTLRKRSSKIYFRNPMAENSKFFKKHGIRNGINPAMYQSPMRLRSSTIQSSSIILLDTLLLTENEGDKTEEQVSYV
# [3] = target: 5-hydroxytryptamine receptor 2A (Homo sapiens, UniProt P28223); assay: Binding affinity for human 5-hydroxytryptamine 2A receptor expressed in HEK 293 cells using [3H]ketanserin; format: cell-based, HEK293
# 5-hydroxytryptamine receptor 2A, sequence (P28223 whole entry): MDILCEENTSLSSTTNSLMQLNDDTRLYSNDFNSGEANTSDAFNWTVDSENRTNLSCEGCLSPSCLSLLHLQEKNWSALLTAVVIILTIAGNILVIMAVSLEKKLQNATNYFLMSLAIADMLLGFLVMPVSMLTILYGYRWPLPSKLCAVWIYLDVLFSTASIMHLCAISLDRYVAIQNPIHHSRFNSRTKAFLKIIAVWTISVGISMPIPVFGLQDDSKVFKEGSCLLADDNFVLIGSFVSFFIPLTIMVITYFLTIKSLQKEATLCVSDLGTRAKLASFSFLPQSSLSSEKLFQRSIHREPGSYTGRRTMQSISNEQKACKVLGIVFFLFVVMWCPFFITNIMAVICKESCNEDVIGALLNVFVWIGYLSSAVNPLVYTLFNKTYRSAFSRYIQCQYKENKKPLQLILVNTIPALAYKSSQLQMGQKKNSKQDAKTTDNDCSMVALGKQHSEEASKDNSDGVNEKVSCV
# [4] = system: Rattus norvegicus; assay: Percentage reversal at 10 mg/kg po of mCPP (7 mg/kg i.p.) induced hypolocomotion; format: functional
# Method in brief: (§1)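 Rats were given the test compound orally at 10 mg/kg. mCPP, a 5-HT2C agonist, was given at 7 mg/kg ip 20 min before testing to induce hypolocomotion. The read-out was the percentage reversal of mCPP-induced hypolocomotion.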
# [5] = In vivo clearance in rat was determined; format: ADME, organism-based
# [6] = system: Rattus norvegicus; assay: Dose of compound required to reverse mCPP (7 mg/kg i.p.) induced hypolocomotion by 50%; format: functional
# Method in brief: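 In rats, hypolocomotion was induced with the 5-HT2C agonist mCPP at 7 mg/kg ip, given 30 min pretest. The value is the compound dose that reversed the mCPP-induced hypolocomotion by 50%.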
# [7] = system: Rattus norvegicus; assay: Percentage reversal at 10 mg/kg po of mCPP (7 mg/kg i.p.) induced hypolocomotion; IA = in active; format: functional, organism-based; design: dose 10 mg/kg; method in brief: as §1
# [8] = system: Rattus norvegicus; assay: Percentage reversal at 10 mg/kg po of mCPP (7 mg/kg i.p.) induced hypolocomotion; in active; format: functional, organism-based; design: dose 10 mg/kg; method in brief: as §1
SMILES,Ki [1],Ki [2],Ki [3],Reversal [4],clearance [5],ID50 [6],Reversal [7],Reversal [8]
COc1cc2c(cc1OCCN1CCCCC1)N(C(=O)/C=C/c1ccccc1Cl)CC2,0.631 nM,126 nM,398 nM,71%,–,–,–,–
COc1ccc(N2CCN(c3cccc(F)c3)C2=O)cc1OCCN(C)C,3.98 nM,1580 nM,2510 nM,40%,–,–,–,–
COc1ccc(N2CCN(c3cccc(F)c3)C2=O)cc1OCCN1CCCCC1,1.58 nM,501 nM,2000 nM,7%,> 120 mL/min/kg,–,–,–
O=C1N(c2ccc(OCCN3CCCCC3)nc2)CCN1c1ccc(Cl)c(Cl)c1,25.1 nM,158 nM,1000 nM,–,–,–,–,–
Cc1cc2c(cc1C(F)(F)F)N(C(=O)Nc1ccc(OCc3ccccn3)nc1)CC2,–,–,–,–,–,1 mg/kg,–,–
COc1ccc(N2CCN(c3cccc(Cl)c3Cl)C2=O)cc1OCCN1CCCCC1,10 nM,1260 nM,1580 nM,–,–,–,inactive,–
COc1ccc(N2CCN(c3cccc(F)c3)C2=O)cc1OCCO,1260 nM,1260 nM,> 10000 nM,–,–,–,–,–
COc1ccc(N2CCN(c3ccc(C)c(C(F)(F)F)c3)C2=O)cc1OCCN1CCCCC1,2 nM,79.4 nM,398 nM,–,–,–,–,inactive
COc1ccc(N2CCN(c3ccc(C)c(C(F)(F)F)c3)C2=O)cc1OCCN1CCOCC1,7.94 nM,126 nM,3160 nM,–,–,–,–,inactive
COc1ccc(N2CC(=O)N(c3cccc(F)c3)C2=O)cc1OCCN1CCCCC1,50.1 nM,> 6310 nM,> 10000 nM,–,–,–,–,–
COc1ccc(N2CCN(c3ccccc3)C2=O)cc1OCCN1CCCCC1,1.26 nM,1260 nM,2510 nM,–,–,–,–,inactive
COc1ccc(N2CCN(c3ccc(Cl)c(Cl)c3)C2=O)cc1OCCN1CCCCC1,0.794 nM,316 nM,631 nM,75%,45 mL/min/kg,–,–,–
COc1ccc(N2CCN(c3ccc(Cl)c(Cl)c3)C2=O)cc1OCCN(C)C,1.26 nM,–,501 nM,–,–,–,–,inactive
COc1ccc(N2CCN(c3ccc(Cl)c(Cl)c3)C2=O)cc1OCCN1CCOCC1,3.16 nM,316 nM,> 5010 nM,7%,–,–,–,–
O=C1N(c2ccc(OCc3ccccn3)nc2)CCN1c1ccc(Cl)c(Cl)c1,398 nM,> 6310 nM,> 10000 nM,–,–,–,–,–
Cc1cc2c(cc1C(F)(F)F)N(C(=O)Nc1ccc(Oc3cccnc3C)nc1)CC2 [SB-243213],–,–,–,–,–,0.7 mg/kg,–,–
COc1ccc(-n2ccn(-c3cc(F)cc(F)c3)c2=O)cc1OCCN1CCCCC1,7.94 nM,> 7940 nM,> 10000 nM,–,–,–,–,–
COc1ccc(-n2ccn(-c3cccc(F)c3)c2=O)cc1OCCN1CCCCC1,6.31 nM,2000 nM,> 1000 nM,–,–,–,–,inactive
Cc1cc2c(cc1Cl)N(C(=O)Nc1ccc(Oc3cccnc3C)nc1)CC2 [SB-242084],–,–,–,–,–,2 mg/kg,–,–
COc1ccc(N2CCN(c3ccccc3Cl)C2=O)cc1OCCN1CCCCC1,31.6 nM,> 7940 nM,3980 nM,–,–,–,–,–
COc1ccc(N2CCN(c3cccc(F)c3)C2=O)cc1OCCN1CCOCC1,12.6 nM,794 nM,> 6310 nM,10%,> 120 mL/min/kg,–,–,–
COc1ccc(N2CCN(c3cc(F)cc(F)c3)C2=O)cc1OCCN1CCCCC1,1 nM,> 5010 nM,> 10000 nM,40%,–,–,–,–
